Source: ChEMBL document CHEMBL4041473, “Identification of novel microsomal prostaglandin E2 synthase-1 (mPGES-1) lead inhibitors from Fragment Virtual Screening” (Eur J Med Chem, 2017)

Experiments:
[1] = target: T1, Prostaglandin E synthase (Homo sapiens) (UniProt O14684); assay: Inhibition of mPGES-1 in microsomes isolated from IL-1beta-stimulated human A549 cells at 10 uM using PGH2 as substrate preincubated for 15 mins followed by substrate addition measured after 1 min by RP-HPLC method relative to control; type: cell-free
T1 sequence (whole entry): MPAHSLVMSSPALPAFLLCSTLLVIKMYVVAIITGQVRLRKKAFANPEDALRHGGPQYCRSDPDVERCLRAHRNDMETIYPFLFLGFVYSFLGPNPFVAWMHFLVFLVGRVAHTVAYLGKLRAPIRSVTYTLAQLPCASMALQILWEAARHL
Method in brief: (§1)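 mPGES-1 source: microsomes of A549 cells stimulated 48 h with IL-1β (1 ng/ml), sonicated, spun 10,000×g 10 min then 174,000×g 1 h at 4 °C. Diluted in 0.1 M potassium phosphate pH 7.4 with 2.5 mM glutathione. Compound or DMSO vehicle added 15 min at 4 °C, then 20 µM PGH2 for 1 min at 4 °C. Stopped with FeCl2/citric acid plus 11β-PGE2. PGE2 measured by solid-phase extraction and RP-HPLC.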

Prostaglandin E synthase = target: T2, Prostaglandin E synthase (Homo sapiens, UniProt O14684); assay: Inhibition of mPGES-1 in microsomes isolated from IL-1beta-stimulated human A549 cells using PGH2 as substrate preincubated for 15 mins followed by substrate addition measured after 1 min by RP-HPLC method; type: cell-free; method in brief: as §1
T2 sequence (O14684 whole entry): T1 sequence (whole entry)

Structure (SMILES)	inhibition [1]	IC50 (Prostaglandin E synthase)
CC(=O)O/N=C1\C=Cc2c(no[n+]2[O-])C1=O	20%	–
O=C1c2nc3nonc3nc2-c2cccc(O)c21	5%	–
O=C(Oc1cccc2c1C(=O)c1nc3nonc3nc1-2)c1ccccc1	70%	4.6 µM
O=C1c2ccc(O)cc2-c2nc3nonc3nc21	30%	–
O=C(Oc1ccc2c(c1)C(=O)c1nc3nonc3nc1-2)c1ccccc1	85%	2.4 µM
O=C(Oc1ccc2c(c1)-c1nc3nonc3nc1C2=O)c1ccccc1	70%	2.4 µM
O=C1c2cc(O)ccc2-c2nc3nonc3nc21	15%	–
O=C1c2ccccc2-c2nc3nonc3nc21	30%	–
